Source: PubChem BioAssay
NR3A LBD binder – binders of NR3A ligand-binding domain, primary screen, biophysical, differential scanning fluorimetry, uHTS | Tm shift relative to glycine control, % at 25 µM | Glutamate receptor ionotropic, NMDA 3A (GRIN3A) ligand-binding domain | NR3A LBD differential scanning fluorimetry, Tm shift; 0% = protein alone, 100% = glycine-bound protein | 340,000 compounds, 2.5% hits;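 active = melting temperature shift of at least 10% of the positive control shift, at one fixed dose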
SENP1 inh – human SENP1 catalytic domain inhibitors, primary screen, biochemical, FRET, uHTS | AID 624204, 2012 | recombinant SENP1 catalytic domain, CyPet-SUMO1-YPet FRET cleavage | Sentrin-specific protease 1 (Homo sapiens), Q9P0U3 | inhibition, % at 10 µM | 360,000 compounds, 0.21% hits;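 active = inhibition at least 30% at 10 µM, raw YFP signal under a set limit, fluorescence ratio 0.5 to 1.5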;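 note: 0% = enzyme with DMSO and 100% = no enzyme wells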
Target sequence (Q9P0U3 419-644 limits assumed): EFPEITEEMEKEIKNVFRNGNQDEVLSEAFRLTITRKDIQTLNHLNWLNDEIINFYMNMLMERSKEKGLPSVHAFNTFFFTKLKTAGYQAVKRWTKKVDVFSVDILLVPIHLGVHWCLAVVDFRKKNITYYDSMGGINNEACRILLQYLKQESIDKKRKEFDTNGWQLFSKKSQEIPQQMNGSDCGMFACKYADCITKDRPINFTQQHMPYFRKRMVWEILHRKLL
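Compound: 10 µM single point, 0.5% DMSO; Test system: hSENP1 catalytic domain, recombinant; Timing: 50 min reaction at room temperature; Technique: FRET, CFP and YFP emission; Control set: no-enzyme wells low, DMSO-plus-enzyme wells high control.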
EBI2 block – EBI2 receptor antagonists, beta-arrestin recruitment, primary screen, cell-based, luminescence, 7a,25-OHC stimulation, uHTS | G-protein coupled receptor 183 (Homo sapiens), P32249 | 7a,25-OHC stimulated | inhibition, % at 5 µM | 360,000 compounds, 0.81% hits; in the data active = inhibition above about 38%;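 note: enzyme fragment complementation signal reports receptor beta-arrestin coupling in cells; 0% = agonist plus DMSO wells and 100% = wells without agonist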
Target sequence (P32249 whole entry, looked up, the tested form may be a part): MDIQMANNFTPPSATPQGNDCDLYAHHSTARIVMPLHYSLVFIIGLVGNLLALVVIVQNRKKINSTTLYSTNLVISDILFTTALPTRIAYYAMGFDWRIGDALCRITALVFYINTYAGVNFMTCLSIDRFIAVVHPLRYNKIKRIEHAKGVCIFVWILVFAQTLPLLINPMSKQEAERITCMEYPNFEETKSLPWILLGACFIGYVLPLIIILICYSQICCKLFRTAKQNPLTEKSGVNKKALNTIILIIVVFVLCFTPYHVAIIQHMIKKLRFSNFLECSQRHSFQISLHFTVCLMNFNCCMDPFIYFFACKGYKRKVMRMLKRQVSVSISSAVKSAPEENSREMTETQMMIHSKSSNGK
MPTP block – mitochondrial permeability transition pore inhibitors, primary screen, biochemical, isolated mouse mitochondria, absorbance | Ca2+ swelling absorbance, 30 min | inhibition, % at 10 µM | 360,000 compounds, 1.4% hits;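 active = inhibition of 50% or more, scaled per plate between neutral and stimulator controls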;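 note: 0% = DMSO wells given calcium and 100% = 1 mM EGTA wells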
Rh123 counter – fluorescence retest of MPTP screen hits in isolated mitochondria, single concentration; inhibition, % at 10 µM; shares compounds with MPTP block; membrane potential, Rhodamine 123 fluorescence; 5,000 compounds, 78% hits; in the data active = inhibition above about 22%;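 note: 0% = DMSO vehicle and 100% = positive control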
MPTP swell DR – mitochondrial permeability transition pore inhibitors, dose response, biochemical, absorbance, uHTS hits | AID 651561, 2012 | 780 compounds, 58% hits | isolated mitochondria swelling | IC50, µM | shares compounds with MPTP block; in the data active = IC50 below about 20 µM
MPTP cs DR – fluorescent counter-screen in isolated mitochondria, dose response, counter-screen for MPTP inhibitor project, biochemical, fluorescence, uHTS hits. IC50, µM. isolated mitochondria counterscreen, fluorescence read-out. shares compounds with MPTP block. 780 compounds, 49% hits. AID 651564, 2012; in the data active = IC50 below about 80 µM
Active calls of the source: *; x = no result shown; ! = not confirmed by another sample. A selection: hits, their analogues and other compounds. The true share with any hit is near 4.4%.

SMILES	NR3A LBD binder	SENP1 inh	EBI2 block	MPTP block	Rh123 counter	others
CCOC(=O)C1(C)CCN1C(=O)c1ccc2ccccc2c1 (centres undefined)	x	1	-12	-2	x
CC(C)(C)N(NC(=O)Nc1ccc(Cl)c(Cl)c1)C(=O)c1ccccc1	5	2	6	104*	97*
CN1/C(=C\C=C2/C(=O)Oc3ccccc3C2=O)C(C)(C)c2ccccc21	2	x	x	x	x
CC(C)Cc1ccc(S(=O)(=O)Nc2ccccn2)cc1	-4	0	-4	2	x
COc1ccc(N2CCN(CCNC(=O)Nc3ccc(C)c(Cl)c3)CC2)cc1	3	1	7	-1	x
O=C(NCCc1ccc(F)cc1)Nc1ccc([N+](=O)[O-])cc1	5	-3	14	82*	79*
CC(C)(C)c1cc(C(=O)Nc2ccc(F)cc2)n(Cc2ccc(F)cc2)n1	5	0	0	80*	87*
CN1C(=CC=C2C=C(I)C(=O)C(I)=C2)C(C)(C)c2ccccc21	5	10	16	67*	-34
O=C(OCc1c(F)cccc1Cl)c1cccc(S(=O)(=O)N2CCOCC2)c1	3	1	4	-2	x
NNC(=O)c1cc2c(N3CCC(Cc4ccccc4)CC3)ncnc2s1	-7	-4	4	89*	59*
COC(=O)c1ccc2nc(Nc3nc4ccc(F)cc4s3)sc2c1	12*	-31	-7	89*	72*
Cc1nc(CSc2nsc(/C=C/N(C)C)c2C#N)cs1	-4	-11	4	4	x
COc1cccc(C(=O)NNC2=C(C(=O)C(F)(F)F)CCC2)c1	1	-5	1	63*	45*
NC(N)=NN=C(c1ccc(F)cc1)c1ccc(C(F)(F)F)cc1	6	0	-17	70*	-13	MPTP swell DR=4.8*;MPTP cs DR=41*
OC(c1cc(C(F)(F)F)nc2c(C(F)(F)F)cccc12)C1CCCCN1 (centres undefined)	-2	0	-3	92*	-23
OC(CN1CCCCCC1)CN(c1ccccc1)c1ccccc1 (centres undefined)	-3	3	0	67*	51*
CC(=O)c1cccc(NC(=O)Nc2csc3c2CCCC3)c1	1	2	4	80*	94*
Oc1c(N=Nc2ccccn2)ccc2ccccc12	1	14	36	54*	-52
CC(C)c1cc(C(=O)NNC(=S)NCc2ccco2)c(O)c(C(C)C)c1	19*	2	-4	85*	83*
CCOc1ccc(CNC(=O)CN2C(=O)CSc3ccc(S(=O)(=O)N4CCOCC4)cc32)cc1	x	0	-6	1	x
COc1ccc(CN(C)C[C@@H]2OCCCC[C@H](C)Oc3ccc(NC(=O)Nc4ccc(F)cc4)cc3C(=O)N([C@H](C)CO)C[C@H]2C)cc1	x	1	-5	3	x
N=c1n(CCO)c2ccccc2n1CCOc1ccc(Cl)cc1Cl	-1	2	-1	87*	-4	MPTP swell DR=4*;MPTP cs DR=29*
CCOCC(=O)Nc1nc2ccc(S(C)(=O)=O)cc2s1	0	1	-9	-5	x
Cc1ccc(S(=O)(=O)N/N=C/c2cc([N+](=O)[O-])ccc2O)cc1[N+](=O)[O-]	21*	3	5	72*	60*
CCc1ccc(OCC(=O)NC(NC(=S)Nc2ccccc2)C(Cl)(Cl)Cl)cc1 (centres undefined)	23*	-1	9	80*	88*
SMILES	NR3A LBD binder	SENP1 inh	EBI2 block	MPTP block	Rh123 counter	others
O=C1C=C(c2ccc(Cl)c(C(F)(F)F)c2)C[C@@H](c2ccc(Cl)cc2)C1	-16	2	25	1	x
O=C(NCC(c1cccs1)N1CCOCC1)c1ccccc1NS(=O)(=O)c1ccc(Cl)c([N+](=O)[O-])c1 (centres undefined)	5	2	-3	80*	77*
COc1ccc(Cl)cc1-c1cc(C(=O)NCc2cccc(C(F)(F)F)c2)[nH]n1	x	1	18	1	x
Cc1c(CCOC(=O)C2C3CC4CC(C3)CC2C4)sc[n+]1CC(=O)c1ccc(Br)cc1 (centres undefined)	-4	-5	9	100*!	-3	MPTP swell DR=3.7*;MPTP cs DR=21*
CCN(CC)S(=O)(=O)c1ccc(N/N=C/c2ccccc2OCC(=O)O)c([N+](=O)[O-])c1	-6	5	-2	0	x
COc1ccc(N2CCC(CNC(=O)Nc3ccc(Cl)cc3)C2)cc1 (centres undefined)	6	-8	-1	91*	75*
O=C(CCc1ccc(Oc2cc([N+](=O)[O-])cc([N+](=O)[O-])c2)cc1)Nc1cccc(Cl)c1	11*	-7	15	97*	78*
CCOC(=O)C(=O)Nc1ccc(OC)c(Cl)c1	-2	1	-6	-2	x
Cc1ccc2nc(C(Cl)(Cl)Cl)nc(N/N=C/c3ccncc3)c2c1	-6	3	-2	-1	x
S=C(Nc1ccc(OCc2ccccc2)cc1)Nc1cccc(Cl)c1Cl	12*	3	-9	86*	79*
COc1ccc(NC(=S)NNC(=S)Nc2cccc(C(F)(F)F)c2)cc1	34*	2	29	69*	72*
Cc1cccc(NC(=S)NCCSc2ccc(Cl)cc2)c1	14*	0	13	98*	85*
COc1cccc(Nc2nc(-c3sc(N)nc3C)cs2)c1	-2	-14	2	-2	x
Cn1c(=O)n(C)c2cc([N+](=O)[O-])c(N3CCN(S(=O)(=O)c4ccc5ccccc5c4)CC3)cc21	-2	1	2	2	x
Cc1sc2ncnc(N3CCCCC3C)c2c1C (centres undefined)	-2	-1	-3	60*	54*
CC[n+]1ccc(/C=C/c2ccc(N(C)C)cc2)c2ccccc21	-3	7	8	119*	68*
Cc1ccc(S(=O)(=O)NCc2ccncc2)cc1C	0	-1	-16	77*	76*
COc1ccccc1OCCn1c(C)c(C=O)c2ccccc21	-3	2	-8	0	x
N#CC(c1ccc(Cl)cc1)c1ccc2c(C(F)(F)F)cc(C(F)(F)F)nc2n1 (centres undefined)	-1	-31	4	87*	108*
COc1ccc(CN2C3CCC2CC(NC(=O)c2cc(OC)c(OC)c(OC)c2)C3)cc1 (centres undefined)	-1	0	-10	0	x
